Legend:
[1] = Displacement of [3H]-SCH-23390 from dopamine D1 like receptor in pig striatal homogenates after 30 mins by scintillation counting; assay type: tissue-based, Sus scrofa
[2] = Displacement of [3H]-N-methylspiperone from dopamine D2 like receptor in pig striatal homogenates after 30 mins by scintillation counting; assay type: tissue-based, Sus scrofa
D(1A) dopamine receptor = D(1A) dopamine receptor (Homo sapiens, UniProt P21728); assay: Displacement of [3H]-SCH-23390 from human dopamine D1 receptor expressed in HEK293 cells after 30 mins by scintillation counting; assay type: cell-based
Sequence of D(1A) dopamine receptor (P21728 whole entry): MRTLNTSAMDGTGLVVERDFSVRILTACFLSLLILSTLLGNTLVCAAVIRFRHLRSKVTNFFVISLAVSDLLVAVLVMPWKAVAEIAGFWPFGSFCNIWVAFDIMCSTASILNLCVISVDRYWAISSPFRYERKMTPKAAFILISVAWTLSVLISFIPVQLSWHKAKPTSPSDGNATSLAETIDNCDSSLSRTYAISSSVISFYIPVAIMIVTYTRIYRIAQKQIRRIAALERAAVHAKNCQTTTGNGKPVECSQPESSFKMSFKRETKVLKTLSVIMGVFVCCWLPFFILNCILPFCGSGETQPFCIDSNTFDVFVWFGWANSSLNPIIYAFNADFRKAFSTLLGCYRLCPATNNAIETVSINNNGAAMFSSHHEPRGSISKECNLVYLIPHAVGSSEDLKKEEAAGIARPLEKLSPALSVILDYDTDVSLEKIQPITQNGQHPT

D(3) dopamine receptor [3] = biological target: T1, D(3) dopamine receptor (Homo sapiens, UniProt P35462); assay: Displacement of [3H]-N-methylspiperone from human dopamine D3 receptor expressed in HEK293 cells after 30 mins by scintillation counting; assay type: cell-based
T1 sequence (P35462 whole entry): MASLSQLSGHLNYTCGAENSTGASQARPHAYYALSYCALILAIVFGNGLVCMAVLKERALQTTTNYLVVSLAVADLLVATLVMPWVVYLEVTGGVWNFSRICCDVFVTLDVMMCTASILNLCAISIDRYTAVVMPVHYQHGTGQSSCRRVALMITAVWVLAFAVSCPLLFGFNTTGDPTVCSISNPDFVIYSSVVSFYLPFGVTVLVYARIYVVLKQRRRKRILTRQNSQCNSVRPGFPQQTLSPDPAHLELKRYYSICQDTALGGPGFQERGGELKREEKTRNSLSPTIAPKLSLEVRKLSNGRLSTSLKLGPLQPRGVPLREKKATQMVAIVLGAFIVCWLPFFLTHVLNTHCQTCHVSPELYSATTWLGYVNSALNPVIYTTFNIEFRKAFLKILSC

Sus scrofa = species: Sus scrofa; assay: Selectivity ratio of Ki for dopamine D2 like receptor in pig striatal homogenates to Ki for dopamine D1 like receptor in pig striatal homogenates; assay type: tissue-based
Summary of the method: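 Porcine striatal homogenate in 50 mM HEPES, 4 mM MgCl2, pH 7.4. […] D2-like sites labelled with 0.2–0.4 nM [3H]N-methylspiperone plus 50 nM ketanserin to block 5-HT2A. Nonspecific binding with 5 µM (+)-butaclamol. 30 min at 37 °C, filtration, scintillation counting. Ki by Cheng-Prusoff from IC50. At least three experiments.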

Homo sapiens [4] = species: Homo sapiens; assay: Selectivity ratio of Ki for human dopamine D3 receptor to Ki for human dopamine D2long receptor
Summary of the method: (§1)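 Membranes from HEK293 cells transiently expressing human receptors: D1 at ~2840 fmol/mg, D2Long at ~2500 fmol/mg, D3 at ~1980 fmol/mg. Buffer 50 mM Tris, 4 mM MgCl2, pH 7.4. […] 5 µM (+)-butaclamol for nonspecific binding. 30 min at 37 °C, filtration, scintillation.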

D(2) dopamine receptor = D(2) dopamine receptor (Homo sapiens, UniProt P14416); assay: Displacement of [3H]-N-methylspiperone from human dopamine D2long receptor expressed in HEK293 cells after 30 mins by scintillation counting; assay type: cell-based
Sequence of D(2) dopamine receptor (P14416 whole entry): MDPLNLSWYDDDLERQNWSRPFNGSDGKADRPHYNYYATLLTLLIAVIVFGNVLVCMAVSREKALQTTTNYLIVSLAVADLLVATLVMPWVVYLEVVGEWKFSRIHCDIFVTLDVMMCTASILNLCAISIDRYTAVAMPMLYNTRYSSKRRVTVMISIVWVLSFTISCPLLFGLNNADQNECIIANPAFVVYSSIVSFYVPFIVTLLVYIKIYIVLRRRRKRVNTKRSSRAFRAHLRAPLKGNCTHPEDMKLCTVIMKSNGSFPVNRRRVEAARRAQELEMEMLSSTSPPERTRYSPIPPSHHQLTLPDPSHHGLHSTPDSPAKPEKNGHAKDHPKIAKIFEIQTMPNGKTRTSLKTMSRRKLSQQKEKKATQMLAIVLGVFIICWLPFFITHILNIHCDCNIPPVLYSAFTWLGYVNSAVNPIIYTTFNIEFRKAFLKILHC

Homo sapiens [5] = species: Homo sapiens; assay: Selectivity ratio of Ki for human dopamine D3 receptor to Ki for human dopamine D1 receptor; summary of the method: as §1
D(3) dopamine receptor [6] = biological target: T1, D(3) dopamine receptor; assay: Agonist activity at dopamine D3 receptor in human U2OS-D3 cells assessed as EA-tagged beta-arrestin translocation after 1.5 hrs by luminescence based beta-galactosidase assay relative to dopamine; assay type: functional, cell-based

Work on Oc1ccc2c(c1O)C[C@@H](c1ccccc1)[C@@H]1CCNC[C@@H]21 yielded a Ki [1] of 0.0082 µM, a Ki [2] of 0.18 µM and a Ki (D(1A) dopamine receptor) of 0.047 µM. The Ki (D(3) dopamine receptor [3]) was 0.21 µM.

Compound CN1CCc2cc(Cl)c(O)cc2[C@@H](c2ccccc2)C1.O=C(O)/C(O)=C(/O)C(=O)O has a Ki [1] of 0.00031 µM.

Work on Oc1ccc([C@H]2CN[C@@H]3CCc4cc(O)c(O)cc4[C@H]3C2)cc1 (racemic) yielded a Ratio Ki (Sus scrofa) of 34, a Ki [1] of 0.49 µM and a Ratio Ki (Homo sapiens [4]) of 10. The Ki (D(2) dopamine receptor) was 0.49 µM, the Ki [2] was 0.014 µM and the Ki (D(1A) dopamine receptor) was 0.55 µM. The Ki (D(3) dopamine receptor [3]) was 0.05 µM.

In the case of Oc1cccc([C@H]2CN[C@@H]3CCc4cc(O)c(O)cc4[C@H]3C2)c1 (racemic), the Ratio Ki (Sus scrofa) is reported as 20, the Ki [1] is reported as 0.58 µM and the Ki [2] is reported as 0.029 µM.

Cc1ccc([C@H]2CN[C@@H]3CCc4cc(O)c(O)cc4[C@H]3C2)cc1 (racemic) gave a Ratio Ki (Sus scrofa) of 14, a Ki [1] of 0.81 µM and a Ki [2] of 0.056 µM.

For Oc1cc2c(cc1O)[C@H]1C[C@@H](c3ccc(C(F)(F)F)cc3)CN[C@@H]1CC2 (racemic), the Ratio Ki (Sus scrofa) was 16, the Ki [1] was 2.37 µM and the Ki [2] was 0.15 µM.

Oc1cc2c(cc1O)[C@H]1C[C@@H](c3ccccc3)CN[C@@H]1CC2 (racemic) showed a Ratio Ki (Sus scrofa) of 31, a Ki [1] of 0.93 µM and a Ki [2] of 0.03 µM.

Compound CCCN1C[C@H](c2ccc(O)cc2)C[C@@H]2c3cc(O)c(O)cc3CC[C@H]21 (relative stereo) has a Ratio Ki (Homo sapiens [5]) of 840, a Ratio Ki (Sus scrofa) of 61 and an Emax (D(3) dopamine receptor [6]) of 103%. The Ki [1] was 0.63 µM, the Ratio Ki (Homo sapiens [4]) was 145 and the Ki [2] was 0.01 µM. The Ki (D(1A) dopamine receptor) was 0.921 µM.

In the case of Oc1cc2c(cc1O)[C@H]1c3ccccc3CN[C@@H]1CC2 (relative stereo) [DIHYDREXIDINE], the Ki [2] is reported as 0.2 µM.

From ChEMBL document CHEMBL2157876, “Identification of a 2-phenyl-substituted octahydrobenzo[f]quinoline as a dopamine D₃ receptor-selective full agonist ligand” (Bioorg Med Chem, 2012)
